Bioassay records as filed in PubChem BioAssay.
Compounds with a hit are over-represented: about 4.7% of the library has one in this group of screens.
MC4R antag cAMP: blocks human MC4R cAMP signaling. AID 540295. P32245. MC4R-expressing cells, MTII-stimulated cAMP, LANCE TR-FRET. 0.48% of 360,000 active. inhibition, % at 6.5 µM;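 active means inhibition above its plate's cutoff, the mean of tested wells on that plate plus 3 SD, cut at about 29% in these data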;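 further: 0% = Melanotan II alone and 100% = Melanotan II plus saturating MCL0020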
Target sequence (P32245 whole entry, looked up): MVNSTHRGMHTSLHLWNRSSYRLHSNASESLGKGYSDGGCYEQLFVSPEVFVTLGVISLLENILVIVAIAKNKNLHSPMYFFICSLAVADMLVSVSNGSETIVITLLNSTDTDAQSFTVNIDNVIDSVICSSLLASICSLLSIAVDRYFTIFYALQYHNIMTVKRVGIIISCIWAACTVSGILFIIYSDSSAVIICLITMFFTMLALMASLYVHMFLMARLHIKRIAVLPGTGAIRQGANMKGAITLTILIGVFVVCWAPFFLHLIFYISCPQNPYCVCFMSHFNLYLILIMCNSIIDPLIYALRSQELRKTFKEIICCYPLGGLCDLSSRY
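Assay system: U2OS cells stably expressing human melanocortin 4 receptor (MC4R) / Dosing: 6.5 µM / Timing: compound 30 min, challenge 1 h, detection 1 h / Measured by: Eu-cAMP/anti-cAMP TR-FRET, emission 671 nm / Replicates: singlicate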
AHR activator: activators of human aryl hydrocarbon receptor; P35869; AHR-responsive luciferase reporter cells, luminescence; activation, % at 5 µM; 2.5% of 320,000 active; AID 2796; in the data active means activation above about 47%;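 further: 0% = vehicle wells and 100% = reference agonist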
MC4R ag barr: activates human MC4R beta-arrestin recruitment | P32245 | activation, % at 8.9 µM | 0.98% of 360,000 active | U2OS MC4R beta-arrestin complementation, luminescence; percent of melanotan II response, DMSO zero;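 active means activation above a per-plate cutoff, the mean activation of sample wells on that plate plus 3 SD, cut at about 8% in these data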
FXN GAA850 act: frataxin GAA850 promoter activation; AID 540364; 0.56% of 360,000 active; HEK293 lucGAA850 FXN promoter luciferase reporter, 24 h; percent of 10 µM SAHA response; activation, % at 6 µM;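 active means activation above the average of all compounds screened plus 3 SD, cutoff fixed separately per campaign, cut at about 7.5% in these data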;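 further: 0% = DMSO wells and 100% = 10 µM SAHA wells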
m5-HT2A agonist: agonists of mouse serotonin 5-HT2A receptor (HTR2A) | activation, % at 7.6 µM | CHO-K1 mHTR2A beta-arrestin complementation, luminescence; percent of 30 µM serotonin response | P35363 | 0.66% of 360,000 active;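 active means activation above a run cutoff, the mean activation of all tested compounds plus 3 SD, cut at about 14% in these data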;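 further: 0% = plate median of compound wells and 100% = 30 µM serotonin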
* marks the source's active call; other numbers are inactive results; . = no result shown.

SMILES	MC4R antag cAMP	AHR activator	MC4R ag barr	FXN GAA850 act	m5-HT2A agonist
CC(C)n1c(=O)c2ccccc2n1Cc1cn(Cc2ccccc2)nn1	.	.	.	.	5
C1=C(c2ccccc2)CCN(c2nc3ccccc3n3cnnc23)C1	-13	79*	0	1	-6
COc1cc(OC)cc(C(=O)Nc2ccccc2C(=O)NC2CC2)c1	1	34	-2	-3	-3
Cc1ccc(S(=O)(=O)N2c3ccccc3OC(C(=O)OC(C)(C)C)(C(=O)OC(C)(C)C)C2CC(=O)c2ccccc2)cc1 (centres undefined)	.	.	.	.	-3
O=C(Nc1ccccc1)N1CCCC(c2nc(-c3cccs3)no2)C1 (centres undefined)	8	70*	2	-1	0
O=C(NCC(=O)N1CCN(S(=O)(=O)c2ccccc2)CC1)c1ccc(Br)o1	12	0	-1	2	4
O=C(NCc1cccc(C(F)(F)F)c1)N1CCN(C(=O)c2ccccc2)CC1	12	0	-4	-1	-1
CN1CCSc2ccc(C(=O)NCc3cccc(F)c3)cc21	6	67*	-1	3	-4
O=C(CCNC(=O)c1ccccc1)NNC(=O)COc1ccccc1Cl	3	2	2	-2	-1
Cc1cc(C)cc(NC(=O)Nc2ccc3c(c2)N(C)C(=O)CS3)c1	24	71*	3	-2	-8
CCN(CC)c1ccc(-c2nn3c(-c4n[nH]c5c4CCC5)nnc3s2)cc1	-17	16	5	5	35*
Cc1c(C(=O)NCC(c2ccco2)N(C)C)oc2c(Cl)cccc12 (centres undefined)	-6	48*	-2	1	-3
CCN(CC)C(=O)C1=C(C)N(Cc2ccccc2)C(=O)C(CC(=O)NCC2CCCCC2)C1 (centres undefined)	6	.	1	-2	5
CCN(CC(=O)Nc1ccc(NC(C)=O)cc1)C(=O)c1cccc(S(=O)(=O)N2c3ccccc3CC2C)c1 (centres undefined)	6	-3	-2	-1	-1
CCOC(=O)C1(CCCc2ccccc2)CCN(C2CCSCC2)CC1	1	.	9.2*	1	-5
COc1cccc(Nc2nc(-c3sc(NC(=O)c4ccccc4)nc3C)cs2)c1	11	41	-1	3	2
COc1ccc(C(=O)/C=C2\Sc3ccccc3N2C)cc1	-7	50*	4	6	2
CCOC(=O)[C@]12CCCC=C1N(Cc1ccccc1)C(=O)[C@H](CC(=O)N1CCCCCC1)C2	.	.	.	.	-2
O=C1C=C(c2ccc(C(=O)O)c(Cl)c2)C[C@@H](c2ccc3c(c2)OCO3)C1	6	-1	-2	-1	0
Nc1ccc(C(=O)Nc2ccc(OC(F)(F)C(F)F)c(NC(=O)c3ccc(N)cc3)c2)cc1	2	18	-1	0	-8
O=C(/C=C/[C@H]1O[C@@H](n2ccc(=O)[nH]c2=O)[C@H](O)[C@@H]1O)NCc1cccnc1	.	.	.	.	-1
Cc1nc(S(=O)(=O)c2ccc(Cl)cc2)c(N(C)C)o1	7	4	-3	0	5
O=c1cc(-c2ccc(F)cc2)oc2ccccc12	2	71*	-2	5	0
CC1=NN(c2ccccc2)C(=O)C1N=Nc1ccc(N)cc1 (centres undefined)	-1	49*	-2	2	1
COc1ccccc1C(=O)Nc1sc2c(c1C(N)=O)CCCC2	-6	55*	-1	3	1
SMILES	MC4R antag cAMP	AHR activator	MC4R ag barr	FXN GAA850 act	m5-HT2A agonist
OC(c1nc2ccccc2[nH]1)C(O)c1nc2ccccc2[nH]1 (centres undefined)	9	7	0	1	-2
O=C(COC(=O)c1ccc[n+]([O-])c1)Nc1ccc([N+](=O)[O-])cc1Cl	8	-2	0	-1	6
Cc1cc(NCCCn2ccnc2)n2ncc(-c3ccc(Cl)cc3)c2n1	6	126*	-3	0	-6
CC(C)N=C(Nc1ccc(Cl)cc1)c1cccnc1	6	79*	-3	0	-4
CCS(=O)(=O)N1Cc2ccccc2CC1C(=O)Nc1nc2c(C)cccc2s1 (centres undefined)	16	15	-2	4	0
NC(CCc1ccccc1)c1csc(NC(=O)Nc2cccc(C(F)(F)F)c2)n1 (centres undefined)	11	.	8.8*	2	2
CCOC(=O)N1CCN(C(=O)C[C@@H]2C[C@@]3(C(=O)OC)CCCCC=C3N(Cc3cccc4ccccc34)C2=O)CC1	.	.	.	.	-1
COc1cc(NC(=O)CCNS(=O)(=O)c2ccc3c(c2)CCC(=O)N3)cc(OC)c1	11	0	-1	1	0
CC1CCCCC1NC(=O)Cn1cc([N+](=O)[O-])ccc1=O (centres undefined)	0	5	0	1	-3
CCn1ncc(Br)c1C(=O)Nc1ccc(C(C)C)cc1	8	77*	6	7	6
Cc1ccc(Cl)cc1NC(=O)c1cc2ccccc2cc1O	26	-5	8.4*	-9	5
Cc1nn(C(=O)c2nn(C)cc2[N+](=O)[O-])c(C)c1Br	6	1	-2	2	30*
Cc1nn(Cc2ccc(Cl)cc2)c(=O)n1N(C)c1ncc(C(F)(F)F)cc1Cl	3	4	9.2*	3	-2
CN1c2ccsc2/C(=N/Nc2ccc(F)cc2)CS1(=O)=O	7	65*	-1	5	-5
CCc1nnc(NC(=O)/C=C/c2cccs2)s1	-4	52*	3	2	6
CC(=O)n1c2c(c3ccccc31)OC(N)=C(C#N)C2c1cccc(Cl)c1Cl (centres undefined)	-2	49*	-1	-6	4
Cc1cccc(NS(=O)(=O)c2ccc(C(=O)NCC(c3ccco3)N(C)C)cc2)c1C (centres undefined)	4	1	-1	1	-3
NNC(=O)c1csc(-c2ccccc2)n1	-3	13	5	1	2
COc1ccc2[nH]c3c(NCc4ccco4)ncnc3c2c1	.	71*	.	.	.
FC(F)(F)c1nc2ccccc2c2nc3ccccc3n12	15	50*	-2	3	0
C#Cc1cccc(Nc2nc(NCc3ccccc3)nc3ccsc23)c1	11	.	-2	3	-5
O=[N+]([O-])c1ccccc1CSc1nc2ccccc2o1	-1	48*	3	3	0
CCCc1ccc(OCc2ccc(C(=O)Nc3cccc(C)n3)o2)c(OC)c1	12	60*	3	5	4
Cc1nc(NC(=O)COc2ccccc2)sc1C(=O)Nc1cccc(Cl)c1	5	31	5	0	-3
Cc1snc(S(=O)(=O)/C(C#N)=N/Nc2cccc(C(F)(F)F)c2)c1C#N	5	98*	-1	3	5
CC1(C)C2CC=C(/C=N/NC(=S)Nc3cccnc3)C1C2 (centres undefined)	4	65*	-1	0	-1
